Type in all cases: physicochemical
Series [1] is described as follows: Antioxidant activity assessed as superoxide anion radical scavenging activity at 40 uM measured as rate constant recorded every min for 7 mins by nitroblue tetrazolium assay (reference value: 0.188 +/- 0.001 /min). Summed up:
(§1)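 Superoxide came from hypoxanthine/xanthine oxidase (2 mM HPX, 0.56 U·mL−1 XOD stocks) with 0.34 mM NBT in 50 mM phosphate buffer pH 7.4. A560 was read every minute for 7 min. Pseudo-first-order rate constant k1 and final NBTH2 absorbance (t → ∞) came from curve-fitting absorbance vs time, with antioxidant at 40, 80 or 160 μM.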

Series [2] is described as follows: Antioxidant activity assessed as superoxide anion radical scavenging activity at 160 uM measured as rate constant recorded every min for 7 mins by nitroblue tetrazolium assay (reference value: 0.188 +/- 0.001 /min). Summed up:
as §1

Series [3] is described as follows: Antioxidant activity assessed as DPPH radical scavenging activity at 16.7 uM measured as absorbance (t -> infinity) after 10 secs by UV-visible spectrophotometry. The settings on record: 10 s. Summed up: (§2)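 DPPH radical decay, antioxidant at 1.67, 16.7 or 60.0 μM. After 10 s of mixing with DPPH, A517 was read at once and then every 15 s for 5 min. The second-order rate constant k and the plateau absorbance (t → ∞) came from curve-fitting absorbance vs time under global second-order kinetics.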

Series [4] is described as follows: Antioxidant activity assessed as hydroxyl radical scavenging activity at 1.5 uM by ESR spin trapping assay. Summed up:
(§3)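 Hydroxyl radicals came from Fenton reaction (H2O2, EDTA, FeSO4 to start) with DMPO spin trap. Samples in ACN (stocks 0.03–0.3 mM) gave final 1.5, 2.5, 5.0 or 15.0 μM; ACN alone served as control. ESR signal was taken as the ratio of the DMPO adduct second-singlet amplitude to the TEMPO (2 μM, daily reference) first-singlet amplitude.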

The nature of series [5]: Antioxidant activity assessed as superoxide anion radical scavenging activity at 80 uM measured as rate constant recorded every min for 7 mins by nitroblue tetrazolium assay (reference value: 0.188 +/- 0.001 /min). Summed up:
as §1

A short description of series [6]: Antioxidant activity assessed as hydroxyl radical scavenging activity at 5 uM by ESR spin trapping assay. Summed up: as §3
A short description of series [7]: Antioxidant activity assessed as hydroxyl radical scavenging activity at 15 uM by ESR spin trapping assay. Summed up:
as §3

Series [8] in a line: Antioxidant activity assessed as DPPH radical scavenging activity at 60 uM measured as absorbance (t -> infinity) after 10 secs by UV-visible spectrophotometry. The settings on record: 10 s. Summed up:
as §2
In general terms: Loss of DPPH colour is used to gauge radical scavenging.

Series [9] can be described thus: Antioxidant activity assessed as DPPH radical scavenging activity at 1.67 uM measured as absorbance (t -> infinity) after 10 secs by UV-visible spectrophotometry. The settings on record: 10 s. Summed up:
as §2

A short description of series [10]: Antioxidant activity assessed as DPPH radical scavenging activity measured as rate constant after 10 secs by UV-visible spectrophotometry. The settings on record: 10 s. Summed up: as §2
A short description of series [11]: Antioxidant activity assessed as superoxide anion radical scavenging activity at 40 uM measured as absorbance (t > infinity) recorded every min for 7 mins by nitroblue tetrazolium assay (reference value: 1.9 +/- 0.01). Summed up:
as §1

Series [12] in a line: Antioxidant activity assessed as superoxide anion radical scavenging activity at 80 uM measured as absorbance (t > infinity) recorded every min for 7 mins by nitroblue tetrazolium assay (reference value: 1.9 +/- 0.01). Summed up: as §1
A short description of series [13]: Antioxidant activity assessed as hydroxyl radical scavenging activity at 2.5 uM by ESR spin trapping assay. Summed up: as §3
A short description of series [14]: Antioxidant activity assessed as superoxide anion radical scavenging activity at 160 uM measured as absorbance (t > infinity) recorded every min for 7 mins by nitroblue tetrazolium assay (reference value: 1.9 +/- 0.01). Summed up:
as §1

Series [15] can be described thus: Antioxidant activity assessed as superoxide anion radical scavenging activity measured as rate constant recorded every min for 7 mins by nitroblue tetrazolium assay. Summed up:
as §1

Consider `COC(=O)/C=C/c1ccc(O)c(OC)c1`, for which the K turned out to be 0.15 min⁻¹ in series [1], 0.14 min⁻¹ in series [2], 0.15 min⁻¹ in series [5] and 14000 M⁻¹ s⁻¹ in [10]. Moreover, the Activity was found to be 0.896 in series [3]; 19% in series [4]; 36% in series [6]; 43% in series [7]; 0.57 in [8]; 1.008 in [9]. In addition, the Activity is 1.9 in series [11], 1.72 in series [12], 31% in series [13] and 1.6 in series [14].

With `CC[C@H](/C=C/[C@@H](C)[C@H]1CC[C@H]2[C@@H]3CC=C4C[C@@H](OC(=O)/C=C/c5ccc(O)c(OC)c5)CC[C@]4(C)[C@H]3CC[C@]12C)C(C)C`, the K in [1] is 0.18 min⁻¹; in [2] it was 0.11 min⁻¹; in series [5], 0.11 min⁻¹; in series [10] it was 12000 M⁻¹ s⁻¹. For the same molecule, the Activity in [3] was found to be 1.01; in series [4] it was 23%; in series [6] it was 30%; in series [7], 44%; in series [8], 0.72; in series [9] it was 1.144. Also, the Activity result in [15] was “Dose-dependent effect”; in [11], 1.68; in series [12] it was 1.76; in series [13] it was 26%; in series [14], 1.78.

For `COc1cc(/C=C/C(=O)O[C@H]2CC[C@@]3(C)[C@@H](CC[C@@H]4[C@@H]3CC[C@]3(C)[C@@H]([C@H](C)CC[C@@H](C)C(C)C)CC[C@@H]43)C2)ccc1O`, the K in series [1] amounted to 0.13 min⁻¹; in series [2] it was 0.13 min⁻¹; in [5], 0.19 min⁻¹; in series [10], 18000 M⁻¹ s⁻¹. Also, the Activity was 1.091 in series [3]; 23% in [4]; 34% in series [6]; 43% in [7]; 0.79 in series [8]; 1.198 in series [9]. For the same molecule, the Activity in series [11] amounted to 1.89; in series [12] it was 1.47; in [13], 27%; in series [14], 1.57.

Regarding `CC[C@H](CC[C@@H](C)[C@H]1CC[C@H]2[C@@H]3CC=C4C[C@@H](OC(=O)/C=C/c5ccc(O)c(OC)c5)CC[C@]4(C)[C@H]3CC[C@]12C)C(C)C`, the K in series [1] came to 0.19 min⁻¹; in series [2] it was 0.13 min⁻¹; in [5], 0.19 min⁻¹; in series [10] it was 13000 M⁻¹ s⁻¹. For the same molecule, the Activity in [3] is on record as 0.944; in series [4], 20%; in series [6], 31%; in series [7] it was 43%; in [8], 0.64; in series [9] it was 1.298. In addition, the Activity entry in series [15] was “Dose-dependent effect”; in series [11], 1.64; in [12], 1.38; in [13], 24%; in series [14] it was 1.16.

As for `CC[C@H](CC[C@@H](C)[C@H]1CC[C@H]2[C@@H]3CC[C@H]4C[C@@H](OC(=O)/C=C/c5ccc(O)c(OC)c5)CC[C@]4(C)[C@H]3CC[C@]12C)C(C)C`, the K in series [1] was 0.14 min⁻¹; in series [2], 0.14 min⁻¹; in [5], 0.21 min⁻¹; in [10], 15000 M⁻¹ s⁻¹. Further, the Activity worked out at 0.991 in [3]; 22% in series [4]; 28% in series [6]; 40% in series [7]; 0.64 in [8]; 1.156 in [9]. The Activity was determined as 1.85 in series [11], 1.35 in [12], 25% in [13] and 1.47 in series [14].

Consider `COc1cc(/C=C/C(=O)O[C@H]2CC[C@@]3(C)C(=CC[C@H]4[C@@H]5CC[C@H]([C@H](C)CC[C@@H](C)C(C)C)[C@@]5(C)CC[C@@H]43)C2)ccc1O`, for which the K in series [1] worked out at 0.17 min⁻¹; in series [2], 0.13 min⁻¹; in series [5], 0.18 min⁻¹; in series [10] it was 13000 M⁻¹ s⁻¹. Also, the Activity in series [3] is 1.045; in series [4], 21%; in [6], 29%; in [7] it was 39%; in series [8], 0.7; in series [9], 1.273. For the same molecule, the Activity entry is “Dose-dependent effect” in series [15]; 1.65 in series [11]; 1.4 in series [12]; 25% in series [13]; 1.19 in series [14].

As for `COc1cc(/C=C/C(=O)O[C@H]2CC[C@@]3(C)C(=CC[C@H]4[C@@H]5CC[C@H]([C@H](C)CCCC(C)C)[C@@]5(C)CC[C@@H]43)C2)ccc1O`, the K was 0.17 min⁻¹ in [1], 0.11 min⁻¹ in series [2], 0.11 min⁻¹ in series [5] and 12000 M⁻¹ s⁻¹ in [10]. The Activity in series [3] came to 0.979; in [4] it was 24%; in series [6], 30%; in series [7] it was 40%; in series [8], 0.74; in series [9], 1.245. Further, the Activity entry in series [15] was “Dose-dependent effect”; in series [11] it was 1.76; in series [12], 1.71; in series [13], 24%; in series [14], 1.82.

With `CCOC(=O)/C=C/c1ccc(O)c(OC)c1` [ETHYL FERULATE], the K in series [1] stood at 0.14 min⁻¹; in series [2], 0.13 min⁻¹; in series [5], 0.16 min⁻¹; in series [10] it was 13000 M⁻¹ s⁻¹. In addition, the Activity in [3] is 0.851; in series [4], 19%; in series [6], 36%; in series [7], 42%; in [8] it was 0.58; in series [9] it was 0.992. The Activity in series [11] amounted to 1.9; in [12], 1.7; in [13] it was 29%; in series [14], 1.6.

As for `COc1cc(/C=C/C(=O)O)ccc1O` [FERULATE], the K in series [1] is 0.2 min⁻¹; in [2], 0.19 min⁻¹; in series [5] it was 0.14 min⁻¹; in series [10], 12000 M⁻¹ s⁻¹. The Activity in series [3] was determined as 0.913; in [4], 23%; in [6] it was 33%; in series [7], 40%; in [8], 0.53; in series [9], 1.232. The Activity is listed as 1.27 in [11], 1.4 in series [12], 26% in [13] and 1.03 in series [14].

With `Oc1cccc(O)c1O` [PYROGALLOL], the K in series [10] came out at 120000 M⁻¹ s⁻¹.

Source of the values: ChEMBL document CHEMBL3797046, “Antioxidant Activity of Individual Steryl Ferulates from Various Cereal Grain Sources” (J Nat Prod, 2016).
